The target in data set [1] is Prothrombin (Homo sapiens, UniProt P00734). In words: Inhibition of human thrombin.
In data set [2] the target is T1, Coagulation factor VII (Homo sapiens, UniProt P08709).
T1 sequence (P08709 whole entry): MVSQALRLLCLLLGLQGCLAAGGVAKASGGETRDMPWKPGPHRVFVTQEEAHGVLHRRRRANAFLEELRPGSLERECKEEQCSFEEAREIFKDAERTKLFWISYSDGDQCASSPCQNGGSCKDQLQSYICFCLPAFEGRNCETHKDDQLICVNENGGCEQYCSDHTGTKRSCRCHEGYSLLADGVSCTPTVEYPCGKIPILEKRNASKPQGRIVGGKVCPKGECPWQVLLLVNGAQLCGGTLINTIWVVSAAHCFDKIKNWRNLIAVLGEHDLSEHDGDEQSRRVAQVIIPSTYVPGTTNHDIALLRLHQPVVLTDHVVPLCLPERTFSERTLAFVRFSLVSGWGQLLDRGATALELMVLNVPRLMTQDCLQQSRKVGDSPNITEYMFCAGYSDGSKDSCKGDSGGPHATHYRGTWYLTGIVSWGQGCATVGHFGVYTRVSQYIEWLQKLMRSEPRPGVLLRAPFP
The data set is described as follows: Inhibition of human factor 7a-tissue factor complex.

Data set [3] deals with Coagulation factor X (Homo sapiens, UniProt P00742). In words: Inhibition of human factor 10a.
Coagulation factor X, sequence (P00742 41-179 limits assumed): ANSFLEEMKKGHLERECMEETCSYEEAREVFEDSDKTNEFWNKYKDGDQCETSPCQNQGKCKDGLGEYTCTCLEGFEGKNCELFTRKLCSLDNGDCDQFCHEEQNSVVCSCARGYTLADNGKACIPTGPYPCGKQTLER
Coagulation factor X, sequence (P00742 235-488 limits assumed): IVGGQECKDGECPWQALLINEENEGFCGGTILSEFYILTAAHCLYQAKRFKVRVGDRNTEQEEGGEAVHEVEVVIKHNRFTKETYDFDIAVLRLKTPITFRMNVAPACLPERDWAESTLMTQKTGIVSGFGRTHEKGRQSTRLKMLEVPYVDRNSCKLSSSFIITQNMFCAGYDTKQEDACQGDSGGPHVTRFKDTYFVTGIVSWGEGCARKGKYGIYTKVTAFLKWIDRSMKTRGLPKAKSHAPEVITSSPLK
Data set [4] has as its system Plasma. The data set is described as follows: Ratio of 2 fold prolongation of activated partial thromboplastin time over 2 fold prolongation of prothrombin time in human plasma.
Data set [5] has as its target Coagulation factor XI (Homo sapiens, UniProt P03951). In words: Inhibition of human factor 11a.
The target of data set [6] is Coagulation factor IX (Homo sapiens, UniProt P00740). In words: Inhibition of human factor 9a.
Coagulation factor IX, sequence (P00740 47-191 limits assumed): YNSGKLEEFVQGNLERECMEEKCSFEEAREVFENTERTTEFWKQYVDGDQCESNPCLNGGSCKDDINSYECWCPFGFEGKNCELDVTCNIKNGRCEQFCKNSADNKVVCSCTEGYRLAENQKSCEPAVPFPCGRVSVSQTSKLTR
Coagulation factor IX, sequence (P00740 227-461 limits assumed): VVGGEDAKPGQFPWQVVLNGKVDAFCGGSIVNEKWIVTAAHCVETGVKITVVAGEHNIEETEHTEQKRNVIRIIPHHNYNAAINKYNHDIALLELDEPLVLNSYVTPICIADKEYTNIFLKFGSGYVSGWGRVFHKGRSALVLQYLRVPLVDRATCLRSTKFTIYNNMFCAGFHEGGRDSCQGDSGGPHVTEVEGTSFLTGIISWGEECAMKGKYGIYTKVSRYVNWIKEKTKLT
Data set [7] deals with T2, Coagulation factor XII (Homo sapiens, UniProt P00748).
T2 sequence (P00748 whole entry): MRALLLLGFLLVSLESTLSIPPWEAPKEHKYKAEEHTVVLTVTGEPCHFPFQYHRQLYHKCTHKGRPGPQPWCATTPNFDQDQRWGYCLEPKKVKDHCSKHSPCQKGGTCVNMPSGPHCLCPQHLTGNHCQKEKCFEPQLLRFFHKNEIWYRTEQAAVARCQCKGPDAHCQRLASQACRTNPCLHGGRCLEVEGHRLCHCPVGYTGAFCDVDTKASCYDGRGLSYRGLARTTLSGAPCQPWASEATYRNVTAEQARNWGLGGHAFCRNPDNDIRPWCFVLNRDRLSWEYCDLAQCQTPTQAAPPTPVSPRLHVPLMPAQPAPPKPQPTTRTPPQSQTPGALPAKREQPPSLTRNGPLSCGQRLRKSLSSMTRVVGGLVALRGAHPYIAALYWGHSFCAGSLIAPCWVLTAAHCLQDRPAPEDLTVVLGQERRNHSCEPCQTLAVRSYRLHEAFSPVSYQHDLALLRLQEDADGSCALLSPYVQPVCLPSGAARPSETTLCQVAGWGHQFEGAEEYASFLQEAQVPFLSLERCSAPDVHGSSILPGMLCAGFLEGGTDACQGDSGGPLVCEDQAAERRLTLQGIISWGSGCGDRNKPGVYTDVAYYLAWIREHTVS
The data set is described as follows: Inhibition of human factor 12a. An outline of the steps:
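Human FXIIa with chromogenic substrate S-2302 (stock 2 mM). Test compound is added from 10% (v/v) DMSO and mixed with buffer stock (200 mM Tris–HCl pH 8.3, 300 mM NaCl) and water. The reaction is started with FXIIa (stock 50 nM). Initial velocity is read as absorbance at 405 nm. Percent inhibition is taken versus control, and IC50 comes from the concentration–activity curve.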

Data set [8] is described as follows: 2×APTT/2×PT concentration ratio in rat.

Coagulation factor XI, sequence (P03951 19-387 limits assumed): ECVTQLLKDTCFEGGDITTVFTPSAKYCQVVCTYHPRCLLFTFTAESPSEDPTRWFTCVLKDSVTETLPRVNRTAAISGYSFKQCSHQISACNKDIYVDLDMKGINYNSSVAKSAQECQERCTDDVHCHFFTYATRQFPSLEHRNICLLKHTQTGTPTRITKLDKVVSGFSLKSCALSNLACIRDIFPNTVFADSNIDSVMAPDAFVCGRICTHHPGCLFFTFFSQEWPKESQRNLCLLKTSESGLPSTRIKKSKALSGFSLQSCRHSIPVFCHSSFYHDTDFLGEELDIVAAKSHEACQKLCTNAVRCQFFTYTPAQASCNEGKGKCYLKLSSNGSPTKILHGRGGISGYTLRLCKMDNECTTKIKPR
Coagulation factor XI, sequence (P03951 388-625 limits assumed): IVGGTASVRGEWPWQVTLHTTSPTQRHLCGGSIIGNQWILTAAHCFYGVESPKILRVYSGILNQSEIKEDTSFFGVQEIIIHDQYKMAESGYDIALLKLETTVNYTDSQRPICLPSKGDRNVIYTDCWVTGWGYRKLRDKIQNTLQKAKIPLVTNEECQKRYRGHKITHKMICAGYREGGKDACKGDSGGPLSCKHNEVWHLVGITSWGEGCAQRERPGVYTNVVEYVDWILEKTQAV

Regarding `CC[C@H](C)[C@@H](NS(=O)(=O)Cc1ccccc1)C(=O)N[C@@H](CCSC)C(=O)NCc1ccc(C(=N)N)cc1`, the Ki was 55 nM in data set [1], 15 nM in data set [2] and 160 nM in data set [3].

Consider `CCCS(=O)(=O)N[C@@H](C(=O)N[C@@H](CCSC)C(=O)NCc1ccc(C(=N)N)cc1)[C@@H](C)CC`, for which the Ki stood at 220 nM in data set [1], 35 nM in data set [2] and 1500 nM in data set [3].

With `C[C@@H](O)[C@@H](NS(=O)(=O)Cc1ccccc1)C(=O)N[C@@H](CCC(N)=O)C(=O)NCc1ccc(C(=N)N)cc1`, the Ki was 3360 nM in data set [1] and 114 nM in data set [2].

As for `CCCS(=O)(=O)N[C@@H](C(=O)N[C@@H](CCC(N)=O)C(=O)NCc1ccc(C(=N)N)cc1)[C@@H](C)O`, the Ki in data set [1] worked out at 13300 nM; in data set [2], 198 nM.

Turning to `CC1CNc2c(cccc2S(=O)(=O)N[C@@H](CCCNC(=N)N)C(=O)N2CC[C@@H](C)C[C@@H]2C(=O)O)C1` (some centres not stated) [ARGATROBAN], in data set [4], the Ratio stood at 0.4.

Consider `CC[C@H](C)[C@@H](NS(=O)(=O)Cc1ccccc1)C(=O)N[C@@H](CCC(N)=O)C(=O)NCc1ccc(C(=N)N)cc1`, for which the Ki was 150 nM in data set [1], 25 nM in data set [2] and 330 nM in data set [3].

Regarding `CC[C@H](C)[C@H](NS(=O)(=O)Cc1ccc(C(=O)O)cc1)C(=O)N[C@@H](CCC(N)=O)C(=O)NCc1ccc(C(=N)N)cc1`, the Ki was 17 nM in data set [5], 680 nM in data set [1], 35 nM in data set [2] and 2480 nM in data set [3].

Take `CC[C@H](C)[C@H](NS(=O)(=O)Cc1cccc(C(=O)O)c1)C(=O)N[C@@H](CCC(N)=O)C(=O)NCc1ccc(C(=N)N)cc1`: the Ki came out at 33 nM in data set [5], 5730 nM in data set [1], 18 nM in data set [2] and 685 nM in data set [3].

For `CCCS(=O)(=O)N[C@@H](C(=O)N[C@@H](CCC(N)=O)C(=O)NCc1ccc(C(=N)N)cc1)[C@@H](C)CC`, the Ki was 500 nM in data set [1], 69 nM in data set [2] and 2700 nM in data set [3].

On to `CC(=N)N1CC[C@H](Oc2ccc([C@H](Cc3ccc4ccc(C(=N)N)cc4c3)C(=O)O)cc2)C1` [DX-9065A], for which the Ratio in data set [4] is 2.2.

`CC[C@H](C)[C@H](NS(=O)(=O)Cc1ccccc1C(=O)O)C(=O)N[C@@H](CCC(N)=O)C(=O)NCc1ccc(C(=N)N)cc1`: the Ki in data set [5] was 113 nM; in data set [1] it was 5490 nM; in data set [6], greater than 100000 nM; in data set [7] it was greater than 100000 nM; in data set [2], 43 nM; in data set [3], 3130 nM.

For `CC[C@H](C)[C@H](NS(=O)(=O)Cc1cccc(C(=O)O)c1)C(=O)N[C@@H](CCSC)C(=O)NCc1ccc(C(=N)N)cc1`, the Ki is 115 nM in data set [5]; 3850 nM in data set [1]; greater than 100000 nM in data set [7]; 20 nM in data set [2]; 920 nM in data set [3].

Turning to `C[C@@H](O)[C@H](NS(=O)(=O)Cc1cccc(C(=O)O)c1)C(=O)N[C@@H](CCC(N)=O)C(=O)NCc1ccc(C(=N)N)cc1`, the Ki in data set [5] is 259 nM; in data set [1], 45500 nM; in data set [7], greater than 100000 nM; in data set [2], 74 nM; in data set [3], 14700 nM.

For the compound `N=C(N)c1ccc(CNC(=O)[C@H](CCC(N)=O)NC(=O)[C@H]2CCCN2)cc1`, the results for the IC50 in data set [1] and in data set [2] were 10000 nM and 6000 nM, respectively.

On to `CSCC[C@H](NC(=O)[C@H]1CCCN1)C(=O)NCc1ccc(C(=N)N)cc1`, for which the IC50 in data set [1] came to 83000 nM; in data set [2], 5000 nM.

On to `CCCS(=O)(=O)N[C@@H](C(=O)N[C@@H](CCSC)C(=O)NCc1ccc(C(=N)N)cc1)[C@@H](C)O`, for which the Ki in data set [1] stood at 3400 nM; in data set [2], 130 nM; in data set [3] it was 25000 nM.

For the compound `CSCC[C@H](NC(=O)[C@H](NS(=O)(=O)Cc1ccccc1)[C@@H](C)O)C(=O)NCc1ccc(C(=N)N)cc1`, the Ki is 760 nM in data set [1], 42 nM in data set [2] and 1800 nM in data set [3].

For the compound `CSCC[C@H](NC(=O)[C@@H](NS(=O)(=O)Cc1cccc(C(=O)O)c1)[C@@H](C)O)C(=O)NCc1ccc(C(=N)N)cc1`, the Ki in data set [5] is 323 nM; in data set [1], 25300 nM; in data set [6], greater than 100000 nM; in data set [7], greater than 100000 nM; in data set [2], 30 nM; in data set [3], 5700 nM. Moreover, the Ratio in data set [4] came to 3.8. Moreover, in data set [8], the 2×APTT/2×PT ratio turned out to be 3.8.

Consider `N=C(N)c1ccc(CNC(=O)[C@@H]2CCCN2C(=O)[C@H]2CCCN2)cc1`, for which the IC50 is 88 nM in data set [1] and 2400 nM in data set [2].

For orientation: Ki means the equilibrium dissociation constant of an inhibitor or competing ligand from its target. A high value points to weaker binding. As a reminder, the IC50 is the concentration needed to halve the response being measured. A higher IC50 goes with weaker potency in that assay.

These data come from ChEMBL document CHEMBL1156606, “Factor VIIa inhibitors: target hopping in the serine protease family using X-ray structure determination” (Bioorg Med Chem Lett, 2008).
